Assay results gathered from unrelated publications.
Target: Serine/threonine-protein kinase MARK2 (MARK2, Homo sapiens, UniProt Q7KZI7)
Observed: enzyme activity
Mode: inhibitor

SMILES	method	concentration	remaining activity
Cc1cnc(NC2CCOCC2)nc1-n1cnc(C(=O)NC(CN)c2cc(F)cc(Cl)c2)c1 (centres unmarked)	radiometric	1 µM	45%
Cc1nn(CC(F)(F)F)cc1Nc1ncc(Br)c(NCc2ccc(S(N)(=O)=O)cc2)n1	radiometric	1 µM	89%
CCCOc1ccc(OC)c(F)c1C(=O)c1ccc(C(=O)N[C@@H]2CNC[C@H]2NC(=O)c2ccc3[nH]ncc3c2)cc1		10 µM	33%
CC(C)(C)c1nc(-c2cccc(NS(=O)(=O)c3c(F)cccc3F)c2F)c(-c2ccnc(N)n2)s1	radiometric	1 µM	94%
Cc1sc(C(=O)NC2COC2)cc1-n1cc(NC(=O)Nc2c(F)cccc2Cl)cn1		10 µM	99.8%
Cc1nn(CC(F)(F)F)cc1Nc1ncc(Br)c(NCCCNC(=O)C2CCC2)n1	radiometric	1 µM	19%
CCN(CC)c1ccc(C2=NNC(=O)CC2C)cc1[N+](=O)[O-] (centres unmarked)		10 µM	90%
COc1cc(Cl)c(C(=O)N[C@@H](CN[C@H]2CC[C@@H](N)CC2)Cc2ccc(C#N)cc2)cc1-c1ccc(CN[C@H](C)c2ccc(C)cc2)o1		1 µM	98%
O=C(Nc1cnn(-c2csc(C(=O)NC3COC3)c2)c1)Nc1c(F)cccc1Cl		5 µM	90.7%
COc1cc(Nc2cnc(C#N)c(O[C@H](C)CN(C)C)n2)ncc1-c1cnn(C)c1	radiometric	1 µM	111%
CC(C)(C)c1nc2c(s1)c1nc(N)ncc1c1ccc(NS(=O)(=O)c3c(F)cccc3F)c(F)c12	radiometric	1 µM	92%
CN1CCc2cc(Nc3ncc(C4CC4)c(NCCCNC(=O)C4CCC4)n3)ccc2C1	radiometric	1 µM	3%
Oc1cccc(-c2nc(N3CCOCC3)c3oc4ncccc4c3n2)c1		10 µM	107%
NS(=O)(=O)c1ccc(CNc2nc(Nc3cccc(NC(=O)N4CCCC4)c3)ncc2Br)cc1	radiometric	1 µM	57%
CC(C)(O)[C@H]1CC[C@H](Nc2ccc3ncc(-c4cccc(C(F)(F)F)c4)n3n2)CC1		1 µM	101%
Cn1c(=O)n(-c2ccc(C(C)(C)C#N)cc2)c2c3cc(-c4cnc5ccccc5c4)ccc3ncc21		10 µM	86%
Cc1nn(CC(F)(F)F)cc1Nc1ncc(C2CC2)c(NCCc2c[nH]cn2)n1	radiometric	1 µM	90%
